From publication PMC13102995 (Biomedicine & Pharmacotherapy, 2026)
Where two headings read alike, the source gives them in different places.

Assays:
[1] = tested on: neonatal rat dorsal root ganglion (DRG) neurons; assay type: cell-based; conditions: U73122 5 µM, 1 h; 500 nM capsaicin pulses, 1 µM BK
Outline: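 DRG neurons from 3–5-day-old Wistar rats, collagenase IA digested (2.5 mg/mL, 1 h), grown 48 h on 60-electrode arrays (poly-L-lysine/laminin) with NGF and cytosine arabinoside. Test compound (100 µM) or 0.1% DMSO pre-incubated 1 h in serum medium without NGF; PLC inhibitor at 5 µM. Three 30-s pulses of 500 nM capsaicin (P1–P3); bradykinin used at 1 µM.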

PLCβ [2] = assay type: cell-based, Human; conditions: U73122 2 µM, HEK293, mean ± SEM; for inhibition of ACh-induced intracellular Ca2+ response: 1 h, 1 µM ACh
PLCγ = experiment: TG-induced store-operated calcium; assay type: cell-based, human; conditions: U73122 2 µM, 1 h; 1 µM TG; HaCaT; mean ± SEM, N = 2
Outline: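 HaCaT on coverslips used 48 h after plating, loaded with 6 µg/mL Fluo-4 AM/0.05% Pluronic plus test compound (100 µM), 0.1% DMSO or 2 µM U73122 for 1 h, then washed ≥20 min. In Ca2+-free solution, 1 µM thapsigargin/0.1 mM EGTA for 3 min, then 2 mM Ca2+ to trigger SOC entry. Cells ≥20 AFU analysed; ΔFSOC/ΔFTG normalised to vehicle.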

PLCβ [3] = experiment: PIP2 imaging: BK-induced PLCδ-PH-GFP translocation in HEK293T cells; assay type: cell-based, Human; conditions: PL2003 100 µM, U73122 2 µM, PL2204 1–100 µM; versus vehicle
Outline: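 HEK293T transfected with PLCδ-PH-GFP, replated 24 h later on poly-D-lysine and imaged after another 24 h. Pre-incubation 1 h with test compound (1, 10, 100 µM), vehicle or 2 µM U73122. Baseline 30 s in Ca2+-containing solution, pH 7.4, then 250 nM bradykinin for 2 min. Translocation = ΔF/F0; time to maximum timed from onset; IC50 from Hill-equation fit.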

PLCβ3 = biological target: T1, PLCβ3 (Homo sapiens, UniProt Q01970); experiment: Surface plasmon resonance binding to pulled-down PLCβ3; conditions: 12.5–200 µM, multi-cycle, HBS-EP+ buffer, 25 °C
T1 sequence (Q01970 1-1234): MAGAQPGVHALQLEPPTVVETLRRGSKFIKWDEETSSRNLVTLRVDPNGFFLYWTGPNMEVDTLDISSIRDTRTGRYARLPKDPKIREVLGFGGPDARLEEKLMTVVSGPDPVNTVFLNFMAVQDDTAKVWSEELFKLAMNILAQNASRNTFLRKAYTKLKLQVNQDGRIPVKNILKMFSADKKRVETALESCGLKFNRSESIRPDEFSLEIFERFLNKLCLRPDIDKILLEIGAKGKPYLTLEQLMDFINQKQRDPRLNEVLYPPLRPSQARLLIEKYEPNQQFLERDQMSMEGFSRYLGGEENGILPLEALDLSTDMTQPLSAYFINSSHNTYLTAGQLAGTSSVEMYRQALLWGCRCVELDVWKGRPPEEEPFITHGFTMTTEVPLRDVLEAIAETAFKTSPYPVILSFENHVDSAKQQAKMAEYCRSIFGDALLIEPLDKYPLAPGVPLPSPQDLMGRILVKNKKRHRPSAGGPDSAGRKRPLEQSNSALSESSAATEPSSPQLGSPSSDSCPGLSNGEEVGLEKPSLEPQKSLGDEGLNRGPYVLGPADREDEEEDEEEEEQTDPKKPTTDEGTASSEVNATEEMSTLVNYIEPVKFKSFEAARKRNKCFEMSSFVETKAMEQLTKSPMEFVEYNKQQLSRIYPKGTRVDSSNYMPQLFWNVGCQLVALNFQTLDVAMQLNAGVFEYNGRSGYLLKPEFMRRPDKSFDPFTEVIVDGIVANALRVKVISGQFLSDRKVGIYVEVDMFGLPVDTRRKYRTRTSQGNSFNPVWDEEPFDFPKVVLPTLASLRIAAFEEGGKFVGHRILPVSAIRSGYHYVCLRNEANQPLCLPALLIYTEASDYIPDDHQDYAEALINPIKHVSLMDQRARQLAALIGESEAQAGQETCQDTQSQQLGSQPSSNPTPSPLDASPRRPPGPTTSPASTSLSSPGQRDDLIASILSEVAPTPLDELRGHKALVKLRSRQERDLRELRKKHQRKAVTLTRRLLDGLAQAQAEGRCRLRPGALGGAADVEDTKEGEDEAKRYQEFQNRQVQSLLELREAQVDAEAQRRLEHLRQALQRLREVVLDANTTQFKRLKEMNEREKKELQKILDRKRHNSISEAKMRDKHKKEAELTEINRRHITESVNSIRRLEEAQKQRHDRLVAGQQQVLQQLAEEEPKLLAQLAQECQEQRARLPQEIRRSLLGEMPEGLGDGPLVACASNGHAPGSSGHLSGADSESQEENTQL
Outline: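 Multi-cycle SPR at 25 °C. Peptides at 12.5–200 µM, including a randomized control peptide, in HBS-EP+, injected over active and reference flow cells for 250 s at 5 µL/min, with return to baseline between cycles. Reference-subtracted binding levels were read at the end of injection after baseline subtraction.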

[4] = Solubility and aggregation observed on preparation of the peptides; assay type: physicochemical; conditions: observation

COc1ccc2c(c1)CC[C@@H]1[C@@H]2CC[C@]2(C)[C@@H](NCCCCCCN3C(=O)C=CC3=O)CC[C@@H]12 [Peptide U73122, 1-(6-((17β-3-methoxyestra-1,3,5(10)-trien-17-yl)amino)hexyl)-1H-pyrrole-2,5-dione]
inhibition of BK-induced TRPV1 sensitization (P3 - P2) [1]: did not significantly attenuate
inhibition of ACh-induced intracellular Ca2+ response (PLCβ [2]; experiment of Fig. 2B): 40.5 ± 9.4%
inhibition of ACh-induced intracellular Ca2+ response (PLCβ [2]; experiment of Fig. 2C): 65.4 ± 4.3%
inhibition of ACh-induced intracellular Ca2+ response (PLCβ [2]; experiment of Fig. 2D): 51.9 ± 7.5%
percentage of ACh-responsive cells normalized to vehicle (PLCβ [2]; experiment of Fig. 2C): 66.7 ± 9.3%
percentage of ACh-responsive cells normalized to vehicle (PLCβ [2]; experiment of Fig. 2D): 62.0 ± 12.0%
SOC activity (ΔFSOC / ΔFTG normalized to vehicle) (PLCγ): 55.4 ± 9.4
time to reach maximum PLCδ-PH-GFP translocation (PLCβ [3]): does not modify

Ac-IVSNRYSK-NH2 [randomized PL2204]
binding to pulled-down PLCβ3 (SPR) (PLCβ3): strongly reduced binding levels

Ac-IYSSNV-NH2 [PL2005]
solubility ([4]; in different solvents): solubility problems in different solvents
aqueous solubility ([4]; prepared in 0.4% DMSO in extracellular solution): poor aqueous solubility
